# Article PMC2831214 (Nature chemical biology, 2010)
# Entries after “also recorded” stand apart in the source; their conditions may differ. Numbered stars: 1 amine (or outer) side, 2 acyl side, 3 side chain; on linkers, the order of the positions; unused ones are H or OH. Bridge positions count the residues as written; N and C are the ends. Square brackets hold non-standard residues; d marks the D form. Peptide text beside a SMILES is read from it. I, II: the chains in the order shown. Actinocin(9to1) = Cc1c2oc3c(C)ccc(C(=O)[*:1])c3nc-2c(C(=O)[*:2])c(N)c1=O; NMeV = CN[C@H](C(=O)O)C(C)C; Sar = CNCC(=O)O
# Columns and labels:
# [1] = test system: RNA synthesis in HeLa cells; assay: RNA synthesis; type: cell-based; settings: [3H]uridine 2 h
# Outline: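 HeLa cells exposed to a range of test compound concentrations with [3H]uridine for 2 h. TCA-precipitated material on PVDF membrane quantified by scintillation counting. Actinomycin D and cycloheximide served as controls.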
# [2] = test system: protein synthesis in HeLa cells; assay: De novo protein synthesis by [35S]cysteine/methionine metabolic labeling; type: cell-based; settings: for Effect on protein synthesis (translation): metabolic labeling 2 h
# Outline: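 HeLa cells were given varying concentrations of test compound with [35S]cysteine/methionine for 2 h. TCA-precipitated proteins were collected on PVDF membrane and scintillation counted. Cycloheximide served as translation-inhibitor control and actinomycin D as transcription-inhibitor control. Runs were in triplicate, with s.d. shown.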
# [3] = target: binding of deacylated tRNA to the E-site of ribosomes (Oryctolagus cuniculus, UniProt G1SNY0+G1T040); assay: Deacylated tRNA binding to ribosomes; set-up: species or system rabbit
# Outline: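 Deacylated tRNA was 3′-end labelled with [32P] and diluted to 80,000 cpm/pmol. Inhibitor was at graded concentrations; 4 µM unlabelled deacylated tRNA was the control. Samples were diluted with 1 ml buffer, filtered through nitrocellulose, washed 5× and scintillation counted.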
# [4] = target: ribosome on rabbit β-globin mRNA (Oryctolagus cuniculus, UniProt G1SNY0+G1T040); assay: Toeprinting on rabbit β-globin mRNA in rabbit reticulocyte lysate; type: biochemical; settings: CHX 10 mM; LTM at 1/10,000th of the CHX concentration
# [5] = target: eEF1A-mediated binding of aminoacyl-tRNA to ribosomes (Oryctolagus cuniculus, UniProt G1SNY0+G1T040); assay: eEF1A-dependent aminoacyl-tRNA binding; type: biochemical, rabbit; settings: 200 µM compound
# Outline: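 89 pmol ribosomes in 20 mM HEPES pH 7.4, 100 mM KCl, 10 mM MgCl2, 1 mM DTT were mixed with 200 ng poly(U), 2.2 µg eEF1A, 150 µM GDPNP and 200 µM compound before 10 pmol [14C]Phe-tRNAPhe was added. After 10 min at 37 °C, samples were diluted, filtered through nitrocellulose, rinsed and scintillation counted (1 pmol = 1100 dpm).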
# [6] = target: eEF2-mediated translocation (Oryctolagus cuniculus, UniProt G1SNY0+G1T040); assay: eEF2-dependent translocation; type: biochemical, rabbit; settings: 200 µM compound
# [7] = test system: rabbit reticulocyte lysate with rabbit β-globin RNA; assay: Polysome profiles in vitro; type: biochemical; settings: cell free system, 15 min
# HEK 293T cells = assay: Polysome profiles in cells; type: cell-based; settings: 30 min
# [8] = target: pre-assembled initiation complexes (Saccharomyces cerevisiae, UniProt P02406+P0CX27); assay: Reconstituted translation elongation, tripeptide; type: biochemical; settings: 200 µM
# [9] = test system: HeLa, MDA-MB231 and Jurkat T cells; assay: Cell proliferation screen by [3H]-thymidine incorporation; type: cell-based; settings: 2.5 µM, 24 h
# Outline: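 Each of the three cell lines was exposed to test compound at 2.5 µM for 24 h. [3H]-thymidine was then applied to monitor cellular DNA synthesis as the proliferation read-out.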
# [10] = target: ribosomes, eEF1A and eEF2 (Oryctolagus cuniculus, UniProt G1SNY0+G1T040); assay: Polyphenylalanine synthesis on a poly; type: biochemical, rabbit; settings: 200 µM
# breast cancer cell lines = assay: Proliferation of breast cancer cell lines by [3H]thymidine incorporation; type: cell-based; settings: array of breast cancer cell lines, 24 h
# Candida = settings: cited from earlier work
# MCF10A = assay: Proliferation of non-tumorigenic breast cell line by [3H]thymidine incorporation; type: cell-based; settings: 24 h
# MDA MB 231 tumors = assay: Mouse xenograft model; type: in vivo, female nude mice; settings: 0.6 mg/kg every day for one month, intraperitoneal
# Outline: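 Two million MDA MB 231 cells were injected subcutaneously into female nude mice. Once tumours were palpable, mice received 0.6 mg/kg test compound or solvent alone daily for one month.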
# P388 lymphoma = settings: cited from earlier work
# [11] = target: peptide bond formation on ribosomes (Oryctolagus cuniculus, UniProt G1SNY0+G1T040); assay: Peptidyl transfer; type: biochemical, rabbit; settings: LTM even at millimolar concentrations
# [12] = test system: cap-dependent and EMCV, HCV, CrPV IRES-mediated translation; assay: IRES dual luciferase reporter assay in rabbit reticulocyte lysate; type: biochemical; settings: HCV and CrPV IRES reporters
# translation = settings: cited from earlier work
# translation in vitro = assay: In vitro translation; type: biochemical
# Sequence of pre-assembled initiation complexes (P02406 2-149 limits assumed): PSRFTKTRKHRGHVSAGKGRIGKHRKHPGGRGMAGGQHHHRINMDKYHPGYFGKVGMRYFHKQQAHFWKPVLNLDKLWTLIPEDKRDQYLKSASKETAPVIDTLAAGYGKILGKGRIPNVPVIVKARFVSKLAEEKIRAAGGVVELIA
# Sequence of pre-assembled initiation complexes (P0CX27 2-106 limits assumed): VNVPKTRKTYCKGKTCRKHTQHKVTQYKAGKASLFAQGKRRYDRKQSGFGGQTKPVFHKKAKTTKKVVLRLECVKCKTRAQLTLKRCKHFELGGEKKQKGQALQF
smiles,measurement,setting,value
"Cc1c2oc3c(C)ccc(C(=O)N[C@@H]4C(=O)N[C@H](C(C)C)C(=O)N5CCC[C@H]5C(=O)N(C)CC(=O)N(C)[C@@H](C(C)C)C(=O)O[C@@H]4C)c3nc-2c(C(=O)N[C@@H]2C(=O)N[C@H](C(C)C)C(=O)N3CCC[C@H]3C(=O)N(C)CC(=O)N(C)[C@@H](C(C)C)C(=O)O[C@@H]2C)c(N)c1=O [Actinomycin D, reference compound] (I: T[dV]P[Sar][NMeV] / II: T[dV]P[Sar][NMeV]; ester I:1-I:C, II:1-II:C; linker I:N-II:N via Actinocin(9to1))",Effect on transcription,[1],concomitantly blocked transcription and translation
same,Effect on protein synthesis (translation),[2],concomitantly blocked transcription and translation
"C[C@@H]1C[C@@H]([C@H](O)CC2CC(=O)NC(=O)C2)C(=O)[C@@H](C)C1 [CHX, cycloheximide, reference compound]",Effect on transcription,[1],only affected transcription at very high doses
same,Concentration causing a detectable decrease in the amount of bound tRNA,[3],10 mM
same,"Toeprint titration, ribosome arrest",[4],about half the ribosomal population to stop at the very first codon
same,Effect on eEF1A-mediated binding of aminoacyl-tRNA,[5],not inhibited
same,Effect on eEF2-mediated translocation (phenylalanyl puromycin formation),[6],inhibited phenylalanyl puromycin formation
same,Effect on protein synthesis (translation),[2],strongly inhibited translation
same,Effect on polysome profile in vitro,[7],causing accumulation of 80S ribosomes
same,Effect on polysome profile in cells,HEK 293T cells,little difference between CHX and solvent control
same,Effect on tripeptide formation,[8],"similar, albeit less pronounced effect"
CO[C@@H](/C=C/CC/C=C/C(=O)O)[C@@H](O)[C@H](C)[C@@H](O)/C(C)=C/[C@H](C)C(=O)CCCC1CC(=O)NC(=O)C1 [Dorrigocin B],Inhibition of cell proliferation ([3H]-thymidine incorporation),[9],neither compound affected cell proliferation
same,Effect on protein synthesis (translation),[2],no inhibitory effect; also recorded: abolished any inhibitory activity
"CO[C@H]1/C=C/CC/C=C/C(=O)O[C@@H](/C(C)=C/[C@H](C)C(=O)CCCC2CC(=O)NC(=O)C2)[C@@H](C)[C@@H]1O [Isomigrastatin, isomigrastatin]",Effect on transcription,[1],without a significant impact on transcription
same,Inhibition of cell proliferation ([3H]-thymidine incorporation),[9],highly active
same,Effect on protein synthesis (translation),[2],exclusively inhibited protein synthesis
"C/C(=C\[C@H](C)C(=O)C[C@H](O)CC1CC(=O)NC(=O)C1)[C@@H]1OC(=O)/C=C/CC/C=C/C=C\[C@@H]1C [LTM, lactimidomycin]",Effect on transcription,[1],without a significant impact on transcription
same,Effect on polyphenylalanine synthesis,[10],inhibited polyphenylalanine synthesis
same,"IC50 concentrations, cell growth",breast cancer cell lines,low nanomolar range
same,Sensitivity of Candida,Candida,resistant
same,"Toeprint titration, ribosome arrest",[4],arrested the ribosome on the start codon
same,Effect on eEF1A-mediated binding of aminoacyl-tRNA,[5],not inhibited
same,Effect on eEF2-mediated translocation (phenylalanyl puromycin formation),[6],inhibited phenylalanyl puromycin formation
same,Inhibition of growth of non-tumorigenic cells,MCF10A,higher doses were necessary
same,Inhibition of cell proliferation ([3H]-thymidine incorporation),[9],most potent inhibitor of cell proliferation; also recorded: highly active
same,Effect on tumor growth in vivo,MDA MB 231 tumors,appreciable effect on tumor growth
same,Survival of mice with P388 lymphoma,P388 lymphoma,extended the survival
same,Potency as inhibitor of translation relative to CHX,[2],about 10 fold
same,Effect on protein synthesis (translation),[2],exclusively inhibited protein synthesis
same,Effect on polysome profile in vitro,[7],causing accumulation of 80S ribosomes
same,Effect on peptide bond formation (methionyl-puromycin),[11],did not affect peptide bond formation
same,Effect on polysome profile in cells,HEK 293T cells,large increase in 80S ribosomes accompanied by depletion of polysomes
same,Effect on cap-dependent and IRES-mediated translation,[12],inhibited translation from all three constructs to a similar degree
same,Effect on tripeptide formation,[8],greatly slowed down tripeptide formation
"CO[C@H]1/C=C/CC/C=C/C(=O)O[C@H]([C@H](C)C(=O)CCCC2CC(=O)NC(=O)C2)/C(C)=C\[C@@H](C)[C@@H]1O [Migrastatin, migrastatin]",Inhibition of cell proliferation ([3H]-thymidine incorporation),[9],neither compound affected cell proliferation
same,Effect on protein synthesis (translation),[2],no inhibitory effect
"CC(/C=C/C(C)=C/[C@@H]1Cc2nc(cs2)[C@@H](C)C[C@@H](N)CC(=O)O[C@@H](C)C/C(C)=C/C=C\C(=O)O1)=C\CN(C)C [PatA, Pateamine A, reference compound]",Effect on cap-dependent and IRES-mediated translation,[12],allowed translation off the HCV IRES
"CSC[S@+]([O-])C[C@H](CO)NC(=O)/C=C/c1c(C)[nH]c(=O)[nH]c1=O [Sparsomycin, reference compound]",Effect on peptide bond formation (methionyl-puromycin),[11],prevented methyionyl-puromycin synthesis
C=C/C(C)=C/[C@H](C)C(=O)C[C@H](O)CC1CC(=O)NC(=O)C1 [Streptimidone],Inhibition of translation,translation,inhibits translation
"C/C(=C\[C@H](C)C(=O)C[C@H](O)CC1CC(=O)NC(=O)C1)[C@@H]1OC(=O)CCCC/C=C/C=C\[C@@H]1C [compound 7, 2H Lactimidomycin]",Inhibition of cell proliferation ([3H]-thymidine incorporation),[9],highly active
"CO[C@H]1/C=C/CC/C=C/C(=O)O[C@@H](/C(C)=C/[C@H](C)C(=O)/C=C/CC2CC(=O)NC(=O)C2)[C@@H](C)[C@@H]1O [compound 8, Didehydro Isomigrastatin]",Inhibition of cell proliferation ([3H]-thymidine incorporation),[9],highly active
"CCOC(=O)CO[C@@H](CC(=O)[C@@H](C)/C=C(\C)[C@@H]1OC(=O)/C=C/CC/C=C/C=C\[C@@H]1C)CC1CC(=O)NC(=O)C1 [compound 36, Ethylacetyl-Lactimidomycin]",Effect of modification on translation inhibitory activity of LTM,translation in vitro,did not significantly decrease the activity
